# Reference: ChEMBL document CHEMBL3232793, “Fused heterocyclic compounds bearing bridgehead nitrogen as potent HIV-1 NNRTIs. Part 1: design, synthesis and biological evaluation of novel 5,7-disubstituted pyrazolo[1,5-a]pyrimidine derivatives” (Bioorg Med Chem, 2014)
# Experiments:
# [1] = system: Human immunodeficiency virus 1; assay: Antiviral activity against HIV1 3B infected in human MT4 cells assessed as virus-induced cytopathic effect by MTT assay; type: functional, organism-based; settings: Human immunodeficiency virus 1, 3B
# Method in brief: (§1)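 MT-4 cells, resuspended at 6 × 10⁵ cells/mL, infected with HIV-1 IIIB or HIV-2 ROD at 100–300 CCID50. Compounds added at assay start as serial five-fold dilutions in triplicate wells. Viability read spectrophotometrically by MTT 5 days after infection.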
# [2] = Cytotoxicity against human MT4 cells assessed as cell viability by MTT assay; type: cell-based
# Method in brief: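 Mock-infected MT-4 cells at 6 × 10⁵ cells/mL, run in parallel triplicate wells with the infected series. Compounds given as serial five-fold dilutions. MTT viability read spectrophotometrically at day 5.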
# [3] = biological target: Human immunodeficiency virus type 1 reverse transcriptase (Human immunodeficiency virus 1, UniProt Q72547); assay: Inhibition of recombinant HIV1 reverse transcriptase assessed as inhibition of biotin-dUTP incorporation in to poly [A] x oligo[dT]15 by ELISA
# Method in brief: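 Colorimetric kit (Roche) ELISA. Homopolymer template/primer bound to the microplate, with biotin-dUTP as the labelled nucleotide and 4 ng recombinant HIV-1 RT per well. Compounds tested at several concentrations.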
# [4] = system: Human immunodeficiency virus 2; assay: Antiviral activity against HIV2 ROD infected in human MT4 cells assessed as virus-induced cytopathic effect by MTT assay; type: functional, organism-based; settings: Human immunodeficiency virus 2, ISOLATE ROD; method in brief: as §1
# [5] = system: Human immunodeficiency virus 1; assay: Antiviral activity against wild type HIV1 infected in human Hela-JC53 cells assessed as inhibition of viral replication by luciferase reporter gene assay; type: functional, organism-based; settings: Human immunodeficiency virus 1, Hela-JC53
# [6] = system: Human immunodeficiency virus 1; assay: Antiviral activity against NNRTI-resistant HIV1 harboring K103N mutant infected in human Hela-JC53 cells assessed as inhibition of viral replication by luciferase reporter gene assay relative wild type HIV1; type: functional
# [7] = system: Human immunodeficiency virus 1; assay: Antiviral activity against NNRTI-resistant HIV1 harboring Y181C mutant infected in human Hela-JC53 cells assessed as inhibition of viral replication by luciferase reporter gene assay relative wild type HIV1; type: functional
# [8] = Selectivity index, ratio of compound activity for human HeLa cells to EC50 for wild type HIV1; type: toxicity, cell-based; settings: read-out: Selectivity Index
# [9] = Selectivity index, ratio of CC50 for human MT4 cells to EC50 for HIV1 3B; type: toxicity, cell-based; settings: read-out: Ratio CC50/EC50
# Method in brief: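 Selectivity index = CC50 (mock-infected MT-4 cells) / EC50 (IIIB or ROD protection). Both values come from the same 5-day MTT assay run in parallel triplicate wells.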
Compound,CC50 [2] [nM],EC50 [5] [nM],fold change (FC) [6],fold change (FC) [7],selectivity ratio [8],other results
Cc1ccnc2c1NC(=O)c1cccnc1N2C1CC1 [NEVIRAPINE],> 15000,,,,,EC50 [1]: 170 nM
Cc1cc(C)c(Oc2cc(Nc3ccc(C#N)cc3)nc3ccnn23)c(C)c1,,,,,,IC50 [3]: 2260 nM
Cc1cc(C#N)cc(C)c1Oc1nc(Nc2ccc(C#N)cc2)nc(N)c1Br [ETRAVIRINE],> 4600,,,,,EC50 [4]: 11 nM
Cc1cc(C#N)cc(C)c1Oc1nc(Nc2ccc(C#N)cc2)nc2cc[nH]c12,,0.8,3.8,3.8,> 50000,
Cc1cc(C#N)cc(C)c1Oc1nc(Nc2ccc(C#N)cc2)nc2[nH]ccc12,,0.9,11,11,> 50000,
CC(C)Nc1cccnc1N1CCN(C(=O)c2cc3cc(NS(C)(=O)=O)ccc3[nH]2)CC1 [DELAVIRDINE],> 43800,,,,,selectivity ratio [9]: > 277
